Experimental data published in ChEMBL document CHEMBL1821640, “Novel 1,2,3-triazole derivatives for use against Mycobacterium tuberculosis H37Rv (ATCC 27294) strain” (J Med Chem, 2011).
Converted amounts (≈) assume the structure as drawn.

How the values were obtained:
[1] = system: Mycobacterium tuberculosis; experiment: Antimicrobial activity against Mycobacterium tuberculosis H37Rv ATCC 27294 after 5 days by Microplate Alamar blue assay; format: functional; conditions: H37Rv ATCC 27294, 120 h
Outline: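 M. tuberculosis H37Rv grown 24 h at 37 °C, 150 rpm, in Middlebrook 7H9 + 10% OADC, washed, set to 0.1 McFarland and diluted 1:25. Two-fold dilutions in 7H9, final […], 5 days at 37 °C. Resazurin (Alamar Blue)/10% Tween 80 added for 24 h. MIC is the lowest concentration preventing a blue-to-pink change. Triplicates averaged.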

[2] = Cytotoxicity against human HepG2 cells after 24 hrs by MTT assay; format: cell-based; conditions: read-out: MLD50
Outline: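 HepG2 cells kept in RPMI 1640 with 10% heat-inactivated FCS and gentamicin at 37 °C under 5% CO2. Seeded at 5 × 10^3 cells/well and allowed to adhere for 18 h. Exposed to compound at 200–25 μg/mL for 24 h, then MTT (5 mg/mL solution) for 3 h. Absorbance is taken as % of untreated control after background subtraction, and MLD50 is derived.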

[3] = Cytotoxicity against african green monkey BGMK cells after 24 hrs by MTT assay; format: cell-based; conditions: chlorocebus aethiops, read-out: MLD50
[4] = Selectivity index, ratio of MDL50 for human HepG2 cells to MIC for Mycobacterium tuberculosis H37Rv ATCC 27294; format: functional
[5] = Selectivity index, ratio of MDL50 for african green monkey BGM cells to MIC for Mycobacterium tuberculosis H37Rv ATCC 27294; format: functional

| Structure (SMILES) | MIC [1] | CC50 at 24 h [2] [µg/mL] | CC50 at 24 h [3] [µg/mL] | Ratio [4] | Ratio [5] |
| --- | --- | --- | --- | --- | --- |
| OCc1cn(-c2ccccc2)nn1 | > 100 µg/mL |  |  |  |  |
| OCc1cn(-c2ccc(Cl)cc2)nn1 | > 100 µg/mL |  |  |  |  |
| O=C(N/N=C/c1cn(-c2ccc(F)cc2)nn1)c1ccncc1 | 4 µM | > 1000 | > 1000 | >800 | >800 |
| OCc1cn(-c2ccc(F)cc2)nn1 | > 100 µg/mL |  |  |  |  |
| OCc1cn(-c2cccc(Cl)c2)nn1 | > 100 µg/mL |  |  |  |  |
| OCc1cn(-c2ccccc2Cl)nn1 | > 100 µg/mL |  |  |  |  |
| Cc1ccc(-n2cc(CO)nn2)cc1 | > 100 µg/mL |  |  |  |  |
| Cc1cccc(-n2cc(CO)nn2)c1 | > 100 µg/mL |  |  |  |  |
| Cc1ccccc1-n1cc(CO)nn1 | > 100 µg/mL |  |  |  |  |
| O=[N+]([O-])c1ccc(-n2cc(CO)nn2)cc1 | > 100 µg/mL |  |  |  |  |
| COc1ccc(-n2cc(CO)nn2)cc1 | > 100 µg/mL |  |  |  |  |
| COc1cccc(-n2cc(CO)nn2)c1 | > 100 µg/mL |  |  |  |  |
| COc1ccccc1-n1cc(CO)nn1 | > 100 µg/mL |  |  |  |  |
| OCc1cn(-c2ccc(Cl)c(Cl)c2)nn1 | > 100 µg/mL |  |  |  |  |
| OCc1cn(-c2cc(Cl)ccc2Cl)nn1 | > 100 µg/mL |  |  |  |  |
| OCc1cn(-c2cc(Cl)cc(Cl)c2)nn1 | > 100 µg/mL |  |  |  |  |
| N#Cc1ccc(-n2cc(CO)nn2)cc1 | > 100 µg/mL |  |  |  |  |
| N#Cc1cccc(-n2cc(CO)nn2)c1 | > 100 µg/mL |  |  |  |  |
| OCc1cn(-c2ccc(Br)cc2)nn1 | > 100 µg/mL |  |  |  |  |
| Nc1nnc(-c2cccc(-n3cc(CO)nn3)c2)s1 | > 100 µg/mL |  |  |  |  |
| O=Cc1cn(-c2ccccc2)nn1 | 144 µM |  |  |  |  |
| O=Cc1cn(-c2ccc(F)cc2)nn1 | 131 µM |  |  |  |  |
| O=Cc1cn(-c2ccc(Cl)cc2)nn1 | 60.2 µM | 71 (≈ 342 µM) | 97 (≈ 467 µM) | 6 | 8 |

| Structure (SMILES) | MIC [1] | CC50 at 24 h [2] [µg/mL] | CC50 at 24 h [3] [µg/mL] | Ratio [4] | Ratio [5] |
| --- | --- | --- | --- | --- | --- |
| O=Cc1cn(-c2ccccc2Cl)nn1 | 241 µM |  |  |  |  |
| Cc1ccc(-n2cc(C=O)nn2)cc1 | 66.7 µM |  |  |  |  |
| Cc1cccc(-n2cc(C=O)nn2)c1 | 134 µM |  |  |  |  |
| Cc1ccccc1-n1cc(C=O)nn1 | 267 µM |  |  |  |  |
| O=Cc1cn(-c2ccc([N+](=O)[O-])cc2)nn1 | 115 µM |  |  |  |  |
| COc1ccc(-n2cc(C=O)nn2)cc1 | 123 µM |  |  |  |  |
| COc1cccc(-n2cc(C=O)nn2)c1 | 123 µM |  |  |  |  |
| COc1ccccc1-n1cc(C=O)nn1 | 246 µM |  |  |  |  |
| O=Cc1cn(-c2ccc(Cl)c(Cl)c2)nn1 | 207 µM |  |  |  |  |
| O=Cc1cn(-c2cc(Cl)ccc2Cl)nn1 | > 100 µg/mL |  |  |  |  |
| O=C(N/N=C/c1cn(-c2ccccc2)nn1)c1ccncc1 | 8.5 µM | > 1000 | > 1000 | >400 | >400 |
| O=C(N/N=C/c1cn(-c2ccc(Cl)cc2)nn1)c1ccncc1 | 1.8 µM | > 1000 | > 1000 | >1612 | >1612 |
| O=C(N/N=C/c1cn(-c2cccc(Cl)c2)nn1)c1ccncc1 | 1.8 µM | > 1000 | > 1000 | >1612 | >1612 |
| O=C(N/N=C/c1cn(-c2ccccc2Cl)nn1)c1ccncc1 | 3.8 µM | 263 (≈ 805 µM) | > 1000 | 210 | >800 |
| Cc1ccc(-n2cc(/C=N/NC(=O)c3ccncc3)nn2)cc1 | 4 µM | 118 (≈ 385 µM) | > 1000 | 94 | >800 |
| Cc1cccc(-n2cc(/C=N/NC(=O)c3ccncc3)nn2)c1 | 2 µM | 124 (≈ 405 µM) | 262 (≈ 855 µM) | 200 | 422 |
| Cc1ccccc1-n1cc(/C=N/NC(=O)c2ccncc2)nn1 | 8.1 µM | 314 (≈ 1030 µM) | > 1000 | 126 | 400 |
| O=C(N/N=C/c1cn(-c2ccc([N+](=O)[O-])cc2)nn1)c1ccncc1 | 1.8 µM | > 1000 | > 1000 | >1612 | >1612 |
| COc1ccc(-n2cc(/C=N/NC(=O)c3ccncc3)nn2)cc1 | 7.7 µM | > 1000 | > 1000 | >400 | >400 |
| COc1cccc(-n2cc(/C=N/NC(=O)c3ccncc3)nn2)c1 | 3.8 µM |  | > 1000 |  | >800 |
| COc1ccccc1-n1cc(/C=N/NC(=O)c2ccncc2)nn1 | 1.9 µM | > 1000 | > 1000 | >1612 | >1612 |
| O=C(N/N=C/c1cn(-c2ccc(Cl)c(Cl)c2)nn1)c1ccncc1 | 6.9 µM | > 1000 | > 1000 | >400 | >400 |
| O=C(N/N=C/c1cn(-c2cc(Cl)ccc2Cl)nn1)c1ccncc1 | 3.4 µM | > 1000 | > 1000 | >800 | >800 |

| Structure (SMILES) | MIC [1] | CC50 at 24 h [2] [µg/mL] | CC50 at 24 h [3] [µg/mL] | Ratio [4] | Ratio [5] |
| --- | --- | --- | --- | --- | --- |
| COC(=O)c1cn(-c2cc(Cl)cc(Cl)c2)nn1 | > 100 µg/mL |  |  |  |  |
| FC(F)(F)c1cn(-c2cc(Cl)cc(Cl)c2)nn1 | 177 µM |  |  |  |  |
| FCc1cn(-c2ccc(Cl)cc2)nn1 | 472 µM |  |  |  |  |
| FCc1cn(-c2cccc(Cl)c2)nn1 | 472 µM |  |  |  |  |
| FCc1cn(-c2cc(Cl)cc(Cl)c2)nn1 | 406 µM |  |  |  |  |
| N#Cc1ccc(-n2cc(CF)nn2)cc1 | > 100 µg/mL |  |  |  |  |
| N#Cc1cccc(-n2cc(CF)nn2)c1 | > 100 µg/mL |  |  |  |  |
| FCc1cn(-c2ccc(Br)cc2)nn1 | 390 µM |  |  |  |  |
| Nc1nnc(-c2cccc(-n3cc(C(F)F)nn3)c2)s1 | 340 µM |  |  |  |  |
| C=Cc1cn(-c2ccccc2)nn1 | > 100 µg/mL |  |  |  |  |
| C=Cc1cn(-c2ccc(Cl)cc2)nn1 | 243 µM |  |  |  |  |
| C=Cc1cn(-c2ccc([N+](=O)[O-])cc2)nn1 | > 100 µg/mL |  |  |  |  |
| C=Cc1cn(-c2ccc(OC)cc2)nn1 | 244 µM |  |  |  |  |
| C=Cc1cn(-c2ccccc2OC)nn1 | > 100 µg/mL |  |  |  |  |
| C=Cc1cn(-c2ccc(Cl)c(Cl)c2)nn1 | > 100 µg/mL |  |  |  |  |
| C=Cc1cn(-c2cc(Cl)ccc2Cl)nn1 | 13 µM | > 1000 | > 1000 | >321 | >321 |
| O=Cc1cn(-c2cccc(Cl)c2)nn1 | 121 µM |  |  |  |  |
| FC(F)c1cn(-c2cccc(Cl)c2)nn1 | > 100 µg/mL |  |  |  |  |
| N#Cc1cccc(-n2cc(C(F)F)nn2)c1 | 114 µM |  |  |  |  |
| NNC(=O)c1ccncc1 [ISONIAZID] | 0.437 µM |  |  |  |  |
| CO[C@H]1/C=C/O[C@@]2(C)Oc3c(C)c(O)c4c(O)c(c(/C=N/N5CCN(C)CC5)c(O)c4c3C2=O)NC(=O)/C(C)=C\C=C\[C@H](C)[C@H](O)[C@@H](C)[C@@H](O)[C@@H](C)[C@H](OC(C)=O)[C@@H]1C [RIFAMPIN] | 1.21 µM |  |  |  |  |
